What is called IC50 is the concentration at which inhibition is half-maximal. A higher IC50 goes with lower potency. Usually EC50 stands for the concentration at which the effect is half-maximal.

Each structure is given as a SMILES string.

Experiment [1] addresses Tyrosine-protein kinase Lck (Homo sapiens, UniProt P06239). The experiment in a line: Inhibition of p56 Lck tyrosine kinase.
Experiment [2] deals with Jurkat. Put plainly: Inhibition of Calcium release in jurkat cells. It counts as functional, cell-based. The settings on record: Homo sapiens. Summed up:
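Jurkat cells loaded with Fluo-3, washed in HBSS with 1 mM CaCl₂, 1 mM MgCl₂, 10 mM HEPES, 2 mM probenecid, 1% FBS, pH 7.4. Final 3 × 10⁵ cells/mL. Compound added for 15 min at room temperature, then anti-CD3 (clone X35, final 0.25 µg/mL). FLIPR fluorescence followed for 13 min. Peak minus baseline plotted against concentration gives EC₅₀. Mean of two or more experiments in duplicate ± SD.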

The species named for experiment [3] is Homo sapiens. The experiment in a line: Inhibition of IL-2 production in human whole blood. In kind it is functional.
Experiment [4] is described as follows: tissue or blood. In kind it is functional, tissue-based. The conditions noted are these: Homo sapiens.

Sequence of Tyrosine-protein kinase Lck (P06239 whole entry): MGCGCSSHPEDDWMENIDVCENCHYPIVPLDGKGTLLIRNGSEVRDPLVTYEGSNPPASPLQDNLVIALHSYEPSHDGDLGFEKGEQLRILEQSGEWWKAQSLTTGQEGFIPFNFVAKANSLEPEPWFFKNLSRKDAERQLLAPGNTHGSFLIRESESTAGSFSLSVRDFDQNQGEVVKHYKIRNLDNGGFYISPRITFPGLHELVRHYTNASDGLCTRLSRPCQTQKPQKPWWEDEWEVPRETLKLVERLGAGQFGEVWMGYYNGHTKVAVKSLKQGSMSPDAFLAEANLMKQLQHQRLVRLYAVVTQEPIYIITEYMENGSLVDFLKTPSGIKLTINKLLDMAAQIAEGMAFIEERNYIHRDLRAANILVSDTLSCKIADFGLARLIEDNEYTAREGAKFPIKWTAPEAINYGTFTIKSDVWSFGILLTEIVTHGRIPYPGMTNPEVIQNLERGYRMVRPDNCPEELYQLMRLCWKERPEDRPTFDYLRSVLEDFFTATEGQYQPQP

In experiment [1], `Cc1c(/C=C/CN(C)Cc2ccccc2)nc(O)c2c1ccc1nc(Nc3c(Cl)cccc3Cl)n(C)c12` showed an IC50 of 10 nM. Also, the 50% effective concentration (EC50) in experiment [2] was determined as 200 nM.

Turning to `COC(=O)/C=C/c1nc(O)c2c(ccc3nc(Nc4c(Cl)cccc4Cl)n(C)c32)c1C`, the IC50 in experiment [1] was found to be 86 nM. Besides, the EC50 in experiment [2] stood at 70 nM.

In experiment [1], `Cc1nc(O)c2c(ccc3nc(Nc4c(Cl)cccc4Cl)n(C)c32)c1CCN1CCOCC1` came in with an IC50 of 30 nM. In addition, the EC50 in experiment [2] came out at 270 nM.

`Cc1nc(O)c2c(ccc3nc(Nc4c(Cl)cccc4Cl)n(C)c32)c1CCO` displayed an IC50 in experiment [1] of 27 nM. Besides, in experiment [2], the EC50 amounted to 90 nM.

With `CCNC/C=C/c1nc(O)c2c(ccc3nc(Nc4c(Cl)cccc4Cl)n(C)c32)c1C`, half-maximal inhibition in experiment [1] (IC50) required 2 nM. Further, in experiment [2], the EC50 came out at 9 nM.

Regarding `Cc1nc(O)c2c(ccc3nc(Nc4c(Cl)cccc4Cl)n(C)c32)c1CC(=O)N1CCOCC1`, the midpoint of inhibition in experiment [1], the IC50, lay at 120 nM. For the same compound, in experiment [2], the EC50 worked out at 660 nM.

`Cc1c(/C=C/CN)nc(O)c2c1ccc1nc(Nc3c(Cl)cccc3Cl)n(C)c12` returned an IC50 in experiment [1] of 2 nM. The EC50 in experiment [2] worked out at 21 nM; in experiment [3] it was 3300 nM; in experiment [4], 920 nM.

`Cc1c(CO)nc(O)c2c1ccc1nc(Nc3c(Cl)cccc3Cl)n(C)c12` yielded an IC50 in experiment [1] of 770 nM. Besides, the EC50 in experiment [2] came out at 240 nM.

In experiment [1], `CCc1nc(O)c2c(ccc3nc(Nc4c(Cl)cccc4Cl)n(C)c32)c1C` displayed an IC50 of 780 nM. Further, the concentration for a half-maximal effect (EC50) in experiment [2] came out at 80 nM.

`Cc1c(/C=C/CN2CCOCC2)nc(O)c2c1ccc1nc(Nc3c(Cl)cccc3Cl)n(C)c12` came in with an IC50 in experiment [1] of 4 nM. The EC50 in experiment [2] was found to be 30 nM; in experiment [4], 170 nM.

On to `Cc1nc(O)c2c(ccc3c2nc(Nc2c(Cl)cccc2Cl)n3C)c1C`, for which the concentration for half-maximal inhibition (IC50) in experiment [1] was > 2000 nM.

On to `CCOC(=O)Cc1c(C)nc(O)c2c1ccc1nc(Nc3c(Cl)cccc3Cl)n(C)c12`, for which, in experiment [1], half-maximal inhibition (IC50) required 700 nM. Besides, in experiment [2], the EC50 came out at 140 nM.

Take `C=Cc1nc(O)c2c(ccc3nc(Nc4c(Cl)cccc4Cl)n(C)c32)c1C`: the midpoint of inhibition in experiment [1], the IC50, lay at 45 nM. Also, the figures for the EC50 in experiment [2], in experiment [3] and in experiment [4] were 20 nM, 12000 nM and 900 nM, respectively.

With `CCNC(=O)Cc1c(C)nc(O)c2c1ccc1nc(Nc3c(Cl)cccc3Cl)n(C)c12`, the IC50 in experiment [1] amounted to 460 nM. Moreover, the 50% effective concentration (EC50) in experiment [2] was 600 nM.

In the case of `Cc1c(/C=C/CN2CCCC2)nc(O)c2c1ccc1nc(Nc3c(Cl)cccc3Cl)n(C)c12`, the concentration for a half-maximal effect (EC50) is 5 nM in experiment [2], 300 nM in experiment [3] and 150 nM in experiment [4].

In experiment [1], `Cc1nc(O)c2c(cc(CNCCO)c3nc(Nc4c(Cl)cccc4Cl)n(C)c32)c1C` displayed an IC50 of 26 nM. Further, the 50% effective concentration (EC50) in experiment [2] is 120 nM.

In experiment [1], `COC(=O)c1c(C)nc(O)c2c1ccc1nc(Nc3c(Cl)cccc3Cl)n(C)c12` showed an IC50 of 87 nM. In experiment [2], the EC50 stood at 90 nM.

In the case of `Cc1nc(O)c2c(ccc3nc(Nc4c(Cl)cccc4Cl)n(C)c32)c1CC(=O)N1CCCC1`, the IC50 in experiment [1] came to 740 nM. Also, the half-maximal effective concentration (EC50) in experiment [2] is 270 nM.

`Cc1nc(O)c2c(ccc3nc(Nc4c(Cl)cccc4Cl)n(C)c32)c1CC(=O)N1CCN(C)CC1` returned an IC50 in experiment [1] of 440 nM. For the same compound, the EC50 in experiment [2] worked out at 1200 nM.

Take `Cc1nc(O)c2c(ccc3nc(Nc4c(Cl)cccc4Cl)n(C)c32)c1C`: the IC50 in experiment [1] is 23 nM. In addition, the EC50 in experiment [2] came to 130 nM; in experiment [3], 1100 nM.

Compound `Cc1c(C=O)nc(O)c2c1ccc1nc(Nc3c(Cl)cccc3Cl)n(C)c12` yielded an IC50 in experiment [1] of 170 nM. Moreover, in experiment [2], the EC50 is 450 nM.

Turning to `Cc1nc(O)c2c(ccc3[nH]c(Nc4c(Cl)cccc4Cl)nc32)c1C`, in experiment [1], the IC50 worked out at 110 nM. In experiment [2], the EC50 came out at 180 nM.

`Cc1nc(O)c2c(ccc3nc(Nc4c(Cl)cccc4Cl)n(C)c32)c1CCC(=O)N1CCOCC1`: the IC50 in experiment [1] was found to be 120 nM. Further, the half-maximal effective concentration (EC50) in experiment [2] turned out to be 270 nM.

In turn, `C=CC(O)c1nc(O)c2c(ccc3nc(Nc4c(Cl)cccc4Cl)n(C)c32)c1C` (stereo unspecified) gave an IC50 in experiment [1] of 570 nM. Besides, the EC50 in experiment [2] was determined as 1300 nM.

Take `Cc1c(/C=C/CO)nc(O)c2c1ccc1nc(Nc3c(Cl)cccc3Cl)n(C)c12`: the EC50 in experiment [2] was 8 nM; in experiment [3], 3000 nM.

For the compound `CCn1c(Nc2c(Cl)cccc2Cl)nc2ccc3c(C)c(C)nc(O)c3c21`, the IC50 in experiment [1] is > 2500 nM.

Compound `Cc1c(/C=C/CN(C)C)nc(O)c2c1ccc1nc(Nc3c(Cl)cccc3Cl)n(C)c12` came in with an IC50 in experiment [1] of 3 nM. In addition, the EC50 in experiment [2] was determined as 10 nM; in experiment [3] it was 680 nM; in experiment [4], 560 nM.

The compound `Cc1c(CNCc2ccccc2)nc(O)c2c1ccc1nc(Nc3c(Cl)cccc3Cl)n(C)c12` showed an IC50 in experiment [1] of 2000 nM. Besides, the EC50 in experiment [2] came to 4200 nM.

On to `Cc1nc(O)c2c(cc(-c3ccc(F)nc3F)c3nc(Nc4c(Cl)cccc4Cl)n(C)c32)c1C`, for which, in experiment [1], half-maximal inhibition (IC50) was put at 50 nM. Further, in experiment [2], the EC50 was 370 nM.

As to `COc1ccc(CNCc2cc3c(C)c(C)nc(O)c3c3c2nc(Nc2c(Cl)cccc2Cl)n3C)cc1`, the IC50 in experiment [1] stood at 180 nM. Moreover, the EC50 in experiment [2] was found to be 500 nM.

In the case of `Cc1nc(O)c2c(ccc3nc(Nc4c(Cl)cccc4Cl)n(C)c32)c1CCCN1CCOCC1`, inhibition in experiment [1] was half-maximal at 110 nM (IC50). In addition, in experiment [2], the EC50 is 300 nM.

In turn, `COC(=O)CCc1nc(O)c2c(ccc3nc(Nc4c(Cl)cccc4Cl)n(C)c32)c1C` registered an IC50 in experiment [1] of 360 nM. Also, in experiment [2], the EC50 came to 230 nM.

Values taken from ChEMBL document CHEMBL1136753, “Optimization of 2-phenylaminoimidazo[4,5-h]isoquinolin-9-ones: orally active inhibitors of lck kinase” (J Med Chem, 2003).
